These results are taken from ChEMBL document CHEMBL1123993, “2(1H)-quinolinones with cardiac stimulant activity. 1. Synthesis and biological activities of (six-membered heteroaryl)-substituted derivatives” (1988).

A value given as a limit tells only on which side of the number the result lay.

Experiment [1] deals with Canis familiaris. The experiment is described as follows: Percentage increase in dP/dt maximum observed with 4-[4-[2-(1,1-dioxo-2-isothiazolidinyl)-ethyl]-[…] (50 ug/Kg) in dog. The format is functional, Canis lupus familiaris. In a few lines:
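Standard quinazoline inotrope given iv at 50 µg/kg to anesthetized dogs before each test compound. Left ventricular pressure recorded by Millar catheter via the carotid artery and differentiated to dP/dt max. Response expressed as % increase in dP/dt max; individual values taken from a typical test run.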

For experiment [2], the system named is Canis familiaris. The experiment is described as follows: Inotropic activity measured as % increase in dP/dt maximum in Anesthetized dog at the dose of 50 ug/Kg administered intravenously. The format is functional, Canis lupus familiaris. The essentials:
(§1)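 Anesthetized dogs. LVP recorded via Millar catheter passed into the left ventricle through the carotid artery, differentiated to dP/dt max. After 0.75 h equilibration, compound given iv in 0.9% saline 0.5 h after a standard quinazoline inotrope (50 µg/kg). Cycle repeated once control levels returned, at least 0.5 h between doses. Reported as % increase in dP/dt max; relative potency normalised by dose to the standard in the same dog.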

Experiment [3] concerns Canis familiaris. The experiment is described as follows: Decrease in QA interval in Conscious dog (n=4) 1 hr after a dose of 1 mg / Kg was administered per orally. Details: unit not given beside the values. The format is functional, Canis lupus familiaris. The essentials: (§2)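 Conscious dogs (n = 4) given test substance as a solution by oral gavage. QA interval (ms from ECG R wave to arterial pressure pulse upstroke) recorded by computer every 0.16 h, from 0.5 h predose to 4 h postdose. Each time-point value is the mean of six consecutive 8-s sets. Reported as decrease from mean predose control.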

Experiment [4] concerns Canis familiaris. Briefly: Decrease in QA interval in Conscious dog(n=4) 3h after a dose of 1 mg/kg was administered per orally.
Experiment [5] concerns Canis familiaris. Briefly: Decrease in QA interval in Conscious dog(n=4) 3h after a dose of 1 ug/kg was administered per orally. Format: functional, Canis lupus familiaris. The conditions noted are these: in the assay text read “1 mg/kg” for “1 ug/kg”. In a few lines:
as §2

Experiment [6] has as its system Canis familiaris. Briefly: Inotropic activity measured as % increase in dP/dt maximum in Anesthetized dog at the dose of 250 ug/Kg administered intravenously. The format is functional, Canis lupus familiaris. The essentials: as §1
The subject of experiment [7] is Canis familiaris. The experiment is described as follows: Decrease in QA interval in Conscious dog (n=4) 3h after a dose of 1 ug/Kg was administered per orally. The conditions noted are these: in the assay text read “1 mg/Kg” for “1 ug/Kg”. The format is functional, Canis lupus familiaris. In a few lines:
as §2

In experiment [8] the test system is Canis familiaris. Briefly: Decrease in QA interval in Conscious dog (n=4) 1 hr after a dose of 1 mg/Kg was administered per orally.
The subject of experiment [9] is Canis familiaris. Briefly: Inotropic activity measured as % increase in dP/dt maximum in Anesthetized dog at the dose of 12.5 ug/Kg administered intravenously. The format is functional, Canis lupus familiaris. The essentials:
as §1

Experiment [10] deals with Canis familiaris. The experiment is described as follows: Decrease in QA interval in Conscious dog (n=4) 1 hr after a dose of 0.5 mg / Kg was administered per orally. The format is functional, Canis lupus familiaris. In a few lines: as §2
Experiment [11] deals with Canis familiaris. Briefly: Decrease in QA interval in Conscious dog(n=4) 3h after a dose of 1 mg/Kg was administered per orally. Format: functional, Canis lupus familiaris. In a few lines: as §2
Experiment [12] concerns Canis familiaris. Briefly: Decrease in QA interval in Conscious dog (n=4) 1 hr after a dose of 2 mg/Kg was administered per orally. The format is functional, Canis lupus familiaris. In a few lines:
as §2

In experiment [13] the test system is Canis familiaris. Briefly: Decrease in QA interval in Conscious dog(n=4) 3h after a dose of 2 mg/Kg was administered per orally. Format: functional, Canis lupus familiaris. The essentials:
as §2

The subject of experiment [14] is Canis familiaris. Briefly: Inotropic activity measured as % increase in dP/dt maximum in Anesthetized dog at the dose of 25 ug/Kg administered intravenously. The format is functional, Canis lupus familiaris. The essentials: as §1
The test system of experiment [15] is Canis familiaris. Briefly: Decrease in QA interval in Conscious dog (n=4) 1 hr after a dose of 0.25 mg/Kg was administered per orally. The format is functional, Canis lupus familiaris. The essentials: as §2
Experiment [16] deals with Canis familiaris. Briefly: Decrease in QA interval in Conscious dog (n=4) 3h after a dose of 0.25 mg/Kg was administered per orally. Format: functional, Canis lupus familiaris. In a few lines: as §2

Regarding `Oc1ccc2cc(-c3cncnc3)ccc2n1`, the Relative potency in experiment [1] amounted to 1.1. The dP/dt in experiment [2] is reported as 44%. The Decrease in experiment [3] turned out to be 3; in [4], 1.

Compound `CSc1cc(-c2ccc(C)nc2C)cc2ccc(O)nc12` returned a Relative potency in [1] of 0.5. Further, the dP/dt in experiment [2] came out at 20.

`Cc1ccncc1-c1ccc2nc(O)ccc2c1`: the Relative potency in [1] is given as 1.3. Further, the dP/dt in experiment [2] stood at 21%.

In [1], `Oc1ccc2ccc(-c3cccnc3)cc2n1` registered a Relative potency of 0.2. Besides, the dP/dt in [2] amounted to 6%.

In turn, `COc1ccc(-c2ccc3nc(O)ccc3c2)cn1` came in with a Relative potency in experiment [1] of 0.3. The compound also returned a dP/dt in [2] of 11%.

Take `CCc1cc(-c2ccc(C)nc2C)cc2ccc(O)nc12`: the Relative potency in [1] amounted to 1. Also, in experiment [2], the dP/dt was 35%.

Take `Cc1ccc(-c2cc(C(C)C)c3nc(O)ccc3c2)c(C)n1`: the Relative potency in [1] is given as 0.4. The compound further yielded a dP/dt in experiment [2] of 16%.

Turning to `Oc1ccc2cc(-c3ncccn3)ccc2n1`, in experiment [1], the Relative potency was 0.7. The same compound gave a dP/dt in [2] of 28%. In addition, the Decrease in [3] and in experiment [5] was 4 in each case.

Turning to `Cc1ccc(-c2cc(Br)c3nc(O)ccc3c2)c(C)n1`, in experiment [1], the Relative potency amounted to 0.7. In experiment [2], the dP/dt came out at 41%.

`Cc1ccc(-c2ccc3c(c2)CCC(=O)N3)c(C)n1` came in with a Relative potency in [1] of 0.8. Moreover, in experiment [2], the dP/dt stood at 32%.

Regarding `COc1cc(-c2ccc(C)nc2C)cc2ccc(O)nc12`, the Relative potency in experiment [1] came out at 0.4. Also, in experiment [2], the dP/dt stood at 11%.

Consider `Cc1cc2nc(O)ccc2cc1-c1cccnc1`, for which the Relative potency in experiment [1] was 0.2. Moreover, in [6], the dP/dt is recorded as 51%.

For `O=[N+]([O-])c1cc2cc(-c3cccnc3)ccc2nc1O`, the Relative potency in experiment [1] is 0.6. Moreover, in [2], the dP/dt is on record as 39%.

Take `O=C1CCc2cc(-c3cccnc3)ccc2N1`: the Relative potency in [1] came to 1.1. For the same compound, the dP/dt in experiment [2] turned out to be 41%. Besides, the figures for the Decrease in [7] and in experiment [8] were 7 and 10, respectively.

The compound `Cc1cc(-c2cccnc2)cc2ccc(O)nc12` gave a Relative potency in experiment [1] of 9. For the same compound, the dP/dt in experiment [9] was determined as 112%. Besides, the Decrease turned out to be 16 in experiment [10] and 20 in experiment [5].

With `Cc1ccc(-c2cc(C)c3nc(O)ccc3c2)c(C)n1`, the Relative potency in experiment [1] was determined as 4.3. Moreover, the dP/dt in experiment [9] was 43%. Also, the Decrease in experiment [3] came to 21; in [4], 19.

As to `Oc1ccc2c(-c3cccnc3)cccc2n1`, the Relative potency in experiment [1] is 0.9. In addition, in experiment [2], the dP/dt amounted to 44%. Also, the figures for the Decrease in experiment [3] and in experiment [5] were 9 and 4, respectively.

Regarding `Cc1cc(O)nc2ccc(-c3cccnc3)cc12`, in experiment [1], the Relative potency is given as 0.7. The same compound gave a dP/dt in experiment [2] of 39%.

In experiment [1], `Nc1cc2cc(-c3cccnc3)ccc2nc1O` came in with a Relative potency of 0.9. In [2], the dP/dt came to 63%.

As for `Cc1ccc(-c2ccc3nc(O)ccc3c2)cn1`, the Relative potency in [1] was found to be 1.3. Further, the dP/dt in [2] worked out at 46%.

Turning to `Oc1ccc2cc(-c3ccncn3)ccc2n1`, in experiment [1], the Relative potency came to 1.2. This compound registered a dP/dt in experiment [2] of 38%. The Decrease in experiment [3] is on record as 6; in experiment [5] it was 2.

In experiment [1], `Cc1ccc(-c2ccc3nc(O)ccc3c2)c(C)n1` returned a Relative potency of 1.4. The same compound displayed a dP/dt in experiment [2] of 37%. The Decrease in experiment [3] was determined as 6; in experiment [5] it was 5.

`Nc1ccc(-c2ccc3nc(O)ccc3c2)cn1` registered a Relative potency in [1] of 0.8. The compound further registered a dP/dt in experiment [2] of 30%.

Compound `Cc1ncccc1-c1ccc2nc(O)ccc2c1` came in with a Relative potency in experiment [1] of 1.7. This compound yielded a dP/dt in experiment [2] of 74%.

Turning to `Oc1ccc2cc(-c3ccncc3)ccc2n1`, the Relative potency in [1] is 0.9. In experiment [2], this compound gave a dP/dt of 51%. For the same compound, the figures for the Decrease in experiment [3] and in [11] were 13 and 8, respectively.

In experiment [1], `Oc1ccc2cc(-c3cccnn3)ccc2n1` came in with a Relative potency of 0.7. Moreover, the dP/dt in [2] is on record as 32%. Besides, the Decrease in [3] came out at 8; in experiment [5] it was 5.

As to `Cc1ccc(-c2cc(O)c3nc(O)ccc3c2)c(C)n1`, the Relative potency in experiment [1] was less than 0.1. In [2], this compound registered a dP/dt of 19%.

In turn, `Oc1ccc2cc(-c3ccnnc3)ccc2n1` came in with a Relative potency in experiment [1] of 1.3. Moreover, the dP/dt in experiment [2] was 43%.

In turn, `N#Cc1cc2cc(-c3cccnc3)ccc2nc1O` came in with a Relative potency in [1] of 0.9. Besides, the dP/dt in experiment [2] worked out at 46%.

`Oc1ccc2cc(-c3ccccn3)ccc2n1`: in [1], the Relative potency worked out at 0.3. Also, the dP/dt in [6] is listed as 62%. Further, the Decrease in [12] came to 2; in experiment [13], 1.

In the case of `Oc1ccc2cc(-c3cccnc3)ccc2n1`, the Relative potency in [1] worked out at 1.3. Moreover, in experiment [2], the dP/dt worked out at 54%. Further, the Decrease is recorded as 14 in [3] and 7 in experiment [11].

For the compound `CSc1ccc(C(=O)c2[nH]c(=O)[nH]c2C)cc1` [ENOXIMONE], in experiment [1], the Relative potency amounted to 0.013. The compound further came in with a dP/dt in experiment [6] of 32%.

In experiment [1], `Cc1[nH]c(=O)c(C#N)cc1-c1ccncc1` [MILRINONE] came in with a Relative potency of 1.6. In addition, the dP/dt in [14] was 46%. In addition, the Decrease worked out at 13 in experiment [15] and 7 in [16].
